According to ChEMBL document CHEMBL3871280, “Bis(N-amidinohydrazones) and N-(amidino)-N'-aryl-bishydrazones: New classes of antibacterial/antifungal agents” (Bioorg Med Chem, 2017):
The source made the active and inactive calls. The calls are words filed in the database; no cut-off is given here.

Experiments:
Bacillus subtilis = assay: Antibacterial activity against Bacillus subtilis 168; assay type: functional; details: subsp. subtilis str. 168
Listeria monocytogenes [1] = assay: Antibacterial activity against Listeria monocytogenes ATCC 19115; assay type: functional
Acinetobacter baumannii = assay: Antibacterial activity against Acinetobacter baumannii ATCC 19606; assay type: functional
Enterobacter cloacae = assay: Antibacterial activity against Enterobacter cloacae ATCC 13047; assay type: functional; details: subsp. cloacae ATCC 13047
Escherichia coli = assay: Antibacterial activity against Escherichia coli MC1061; assay type: functional
Procedure, shortened: (§1)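 Values were set in μM and converted to μg/mL for presentation. Amikacin, ampicillin and ofloxacin served as positive controls.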

Klebsiella pneumoniae = assay: Antibacterial activity against Klebsiella pneumoniae ATCC 27736; assay type: functional
Pseudomonas aeruginosa [2] = assay: Antibacterial activity against Pseudomonas aeruginosa ATCC 27853; assay type: functional
[3] = Antibacterial activity against Salmonella enterica ATCC 14028; assay type: functional
[4] = tested on: Mycolicibacterium smegmatis; assay: Antimycobacterial activity against Mycobacterium smegmatis MC2 155; assay type: functional; details: str. MC2 155; procedure, shortened: as §1
Candida albicans [5] = assay: Antifungal activity against Candida albicans ATCC 1003; assay type: functional
[6] = Antifungal activity against fluconazole/itraconazole/voriconazole-resistant Candida albicans ATCC 1237; assay type: functional
[7] = Antifungal activity against fluconazole/itraconazole/voriconazole-susceptible Candida albicans ATCC 2310; assay type: functional
[8] = Antifungal activity against fluconazole/itraconazole/voriconazole-susceptible Candida albicans ATCC 2876; assay type: functional
[9] = Antifungal activity against fluconazole/itraconazole/voriconazole-resistant Candida albicans ATCC 10231; assay type: functional
[10] = Antifungal activity against fluconazole/itraconazole/voriconazole-resistant Candida albicans ATCC 64124; assay type: functional
[11] = Antifungal activity against fluconazole/itraconazole/voriconazole-resistant Candida albicans ATCC 90819; assay type: functional
Listeria monocytogenes [12] = assay: Antibacterial activity against Listeria monocytogenes ATCC 19115 at 0.5 times MIC after […] serial passages; assay type: functional
Procedure, shortened: (§2)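 Multi-step resistance selection with serial sub-culture of bacteria at sub-inhibitory compound concentrations for 15 passages. MIC was redetermined after each passage to follow any increase over the starting value. Amikacin was run in parallel as reference.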

Enterococcus [13] = assay: Antibacterial activity against vancomycin-resistant Enterococcus at 0.5 times MIC after […] serial passages; assay type: functional; procedure, shortened: as §2
Candida albicans [14] = assay: Induction of intracellular ROS production in Candida albicans ATCC 10231 at 1 to 2 times MIC after 1 hr by DCFH-DA probe based fluorescence microscopic analysis; assay type: functional, cell-based
Procedure, shortened: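 C. albicans ATCC 10231 was exposed for 1 h at 35 °C, with untreated cells as negative control and 1 mM H2O2 as positive control. Cells were then stained with DCFH-DA (20 μg/mL), and intracellular ROS was read by fluorescence microscopy.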

[15] = Cytotoxicity against human A549 cells assessed as reduction in cell survival; assay type: toxicity, cell-based
[16] = Cytotoxicity against human BEAS2B cells assessed as reduction in cell survival; assay type: toxicity, cell-based; details: beas-2b
Staphylococcus aureus [17] = assay: Antibacterial activity against methicillin-resistant Staphylococcus aureus; assay type: functional; procedure, shortened: as §1
Enterococcus [18] = assay: Antibacterial activity against vancomycin-resistant Enterococcus; assay type: functional; procedure, shortened: as §1
Listeria monocytogenes [19] = assay: Ratio of MIC for Listeria monocytogenes ATCC 19115 after and before 15 serial passages at 0.5 times MIC; assay type: functional; procedure, shortened: as §2
Staphylococcus aureus [20] = assay: Ratio of MIC for methicillin-resistant Staphylococcus aureus after and before 15 serial passages at 0.5 times MIC; assay type: functional; procedure, shortened: as §2
Enterococcus [21] = assay: Ratio of MIC for vancomycin-resistant Enterococcus after and before 15 serial passages at 0.5 times MIC; assay type: functional; procedure, shortened: as §2
Pseudomonas aeruginosa [22] = assay: Ratio of MIC for Pseudomonas aeruginosa ATCC 27853 after and before 15 serial passages at 0.5 times MIC; assay type: functional; procedure, shortened: as §2
Candida albicans [23] = assay: Ratio of MIC for Candida albicans ATCC 10231 after and before 13 serial passages at 0.5 times MIC; assay type: functional

SMILES | MIC (Bacillus subtilis) | MIC (Listeria monocytogenes [1]) | MIC (Acinetobacter baumannii) | MIC (Enterobacter cloacae) | MIC (Escherichia coli) | MIC (Klebsiella pneumoniae) | MIC (Pseudomonas aeruginosa [2]) | MIC [3] | MIC [4] | MIC (Candida albicans [5]) | MIC [6] | MIC [7] | MIC [8] | MIC [9] | MIC [10] | MIC [11] | Activity (Candida albicans [14]) | IC50 [15] | IC50 [16] | MIC (Staphylococcus aureus [17]) | also measured
Cl.N=C(N)N/N=C/c1ccc(-c2ccc(/C=N/Nc3ccccc3Cl)cc2)cc1 | > 500 µM | 1 to 2 µM | > 500 µM | > 500 µM | > 500 µM | > 500 µM | > 500 µM | > 500 µM | 3.9 µM | 4.6 µM | 9.2 µM | 4.6 µM | 4.6 µM | 4.6 µM | 9.2 µM | 4.6 µM | Active | 2.8 µg/mL | 2.3 µg/mL | – | Activity (Listeria monocytogenes [12]): Active; Activity (Enterococcus [13]): Active
C/C(=N\NC(=N)N)c1ccc(CCc2ccc(/C(C)=N/NC(=N)N)cc2)cc1.Cl.Cl | > 500 µM | 1 µM | > 500 µM | > 500 µM | > 500 µM | > 500 µM | > 500 µM | > 500 µM | 1 µM | 34.6 µM | 34.6 µM | 69.3 µM | 8.6 µM | 17.3 µM | > 69.3 µM | 17.3 µM | – | 2.9 µg/mL | 1.8 µg/mL | 1 to 2 µM | MIC (Enterococcus [18]): 1 µM; fold change (FC) (Listeria monocytogenes [19]): 8; fold change (FC) (Staphylococcus aureus [20]): 4 - 16; fold change (FC) (Enterococcus [21]): 16
C/C(=N\NC(=N)N)c1ccc2c(c1)Cc1cc(/C(C)=N/NC(=N)N)ccc1-2.Cl.Cl | 7.8 µM | < 0.5 µM | 500 µM | 500 µM | 500 µM | 31.3 to 62.5 µM | 1 to 2 µM | 3.9 µM | – | 2.3 µM | 4.6 µM | 2.3 µM | 2.3 µM | 2.3 to 4.6 µM | 2.3 µM | 4.6 µM | Active | 2.5 µg/mL | 1.8 µg/mL | 1 to 2 µM | fold change (FC) (Listeria monocytogenes [19]): 1; fold change (FC) (Staphylococcus aureus [20]): 1; fold change (FC) (Enterococcus [21]): 1; fold change (FC) (Pseudomonas aeruginosa [22]): 1; fold change (FC) (Candida albicans [23]): 2
